Screening data (PubChem)
This is a sample that favours compounds with a hit; in the whole collection about 1.8% have one here.
Scp1 inh: Scp-1 (human) phosphatase inhibition. Q9GZU7. Recombinant Scp1, phosphopeptide, malachite green phosphate absorbance. inhibition, % at 20 µM. actives 0.88% (n = 340,000). AID 493091;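 active means inhibition above about 50% at 20 µM, limit read from the data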;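 further: plate controls were DMSO wells with enzyme for no effect and wells lacking enzyme for full effect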
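Incubation: 45 min enzyme reaction at room temperature / System: truncated SCP-1 phosphatase (76-261aa) / Reagent: Phospho 17-mer peptide substrate / Buffer or medium: Acidic Tris acetate buffer with magnesium and detergent / Signal: absorbance at 630 nm / Doses: one concentration, 20 µM, with 1.0% DMSO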
SUMO1-SIM PPI: SUMO1-SIM interaction modulation | P63165 | SUMO1 binding to a labelled peptide, TR-FRET, 1 h | inhibition, % at 20 µM | actives 0.33% (n = 360,000) | AID 602429; in the data active means inhibition above about 37%
Target sequence (P63165 whole entry, looked up): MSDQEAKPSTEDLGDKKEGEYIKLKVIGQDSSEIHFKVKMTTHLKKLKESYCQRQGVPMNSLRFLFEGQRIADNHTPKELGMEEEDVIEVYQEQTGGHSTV
DNMT1 inh: inhibitors of human DNMT1 | P26358 | DNMT1 molecular beacon, Hinp1I cleavage, fluorescence | inhibition (reported as % activation of signal), % at 10 µM | actives 0.83% (n = 360,000) | AID 588458; in the data active means inhibition above about 50%
LMPTP inh: LMPTP (human) inhibition. P24666. recombinant LMPTP-A, OMFP fluorogenic substrate, fluorescence intensity. inhibition, % at 20 µM. actives 0.22% (n = 360,000);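 active means compounds that cut the enzyme signal by at least half of the control window in the single-dose screen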;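 further: plate controls were DMSO wells with enzyme plus substrate for no effect and substrate without enzyme for full effect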
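Test system – LMPTP-A enzyme · Amount – LMPTP-A at 0.625 nM final in the reaction · Buffer or medium – Bis-Tris pH 6.0, DTT, detergent · Reagent – OMFP 400 µM · Doses – single 20 µM dose · Schedule – reaction 50 min, room temperature, dark · Detection – fluorescence intensity of OMFP turnover product · Evaluation – percent inhibition versus substrate-only and uninhibited controls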
STEP inh: blocks human striatal-enriched tyrosine phosphatase | inhibition, % at 20 µM | actives 0.25% (n = 360,000) | recombinant STEP, OMFP fluorogenic substrate, fluorescence | P54829;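 active means inhibition at 20 µM, scaled per plate between control wells, above about 37%, limit read from the data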;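 further: 0% = DMSO with enzyme and substrate and 100% = substrate only without enzyme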
Target sequence (P54829 whole entry, looked up): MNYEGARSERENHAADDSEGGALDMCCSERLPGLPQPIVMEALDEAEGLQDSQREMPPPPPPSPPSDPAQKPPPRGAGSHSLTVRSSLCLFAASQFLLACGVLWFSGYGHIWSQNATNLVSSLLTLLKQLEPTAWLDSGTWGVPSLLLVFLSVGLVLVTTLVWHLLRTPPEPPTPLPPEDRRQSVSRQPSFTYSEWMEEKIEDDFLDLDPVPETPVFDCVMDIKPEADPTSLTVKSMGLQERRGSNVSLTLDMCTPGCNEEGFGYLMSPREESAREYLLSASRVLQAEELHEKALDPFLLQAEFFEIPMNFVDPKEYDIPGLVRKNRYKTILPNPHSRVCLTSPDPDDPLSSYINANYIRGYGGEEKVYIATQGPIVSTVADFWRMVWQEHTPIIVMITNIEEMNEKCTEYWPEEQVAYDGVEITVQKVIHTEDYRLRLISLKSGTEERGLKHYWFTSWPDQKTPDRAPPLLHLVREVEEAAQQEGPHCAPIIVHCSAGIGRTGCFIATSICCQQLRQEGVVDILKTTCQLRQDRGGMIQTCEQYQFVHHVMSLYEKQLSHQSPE
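System: STEP (striatal-enriched tyrosine phosphatase) enzyme, cell-free; medium: Bis-Tris pH 6.0 buffer with DTT, detergent; dosing: 20 µM, 1% DMSO; times: reaction 20 min, ambient temperature; detection: fluorescence, 480/540 nm; read-out basis: normalized % inhibition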
HKDC1 inhibitor: blocks human hexokinase HKDC1 activity. inhibition, % at 20 µM. actives 0.16% (n = 340,000). AID 493160. Q2TB90. recombinant HKDC1, G6PDH/diaphorase resazurin coupled fluorescence;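 active means inhibition above about 35% when tested at 20 µM, limit read from the data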;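 further: plate controls were DMSO wells with enzyme for no effect and DMSO wells lacking enzyme for full effect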
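Material: recombinant HKDC1 hexokinase; Amount: HKDC1 at 5 µg/mL; Medium: Tris pH 8.0 buffer with MgCl2, Tween-20, BSA, BME; Schedule: 90 min reaction incubation at room temperature, dark; Technique: coupled resazurin fluorescence, excitation 525 nm, emission 613 nm.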
Scp1 confirm: confirmation of human Scp-1 phosphatase inhibitors; inhibition, % at 20 µM; shares compounds with Scp1 inh; actives 61% (n = 2,500); recombinant SCP-1 catalytic domain, phosphate release, malachite green absorbance;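 further: plate controls were DMSO with enzyme for no effect and buffer wells lacking enzyme for full effect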
Scp-1 MG ctr: counter-screen for Scp-1 inhibitors: colorimetric interference; shares compounds with Scp1 inh; 2,500 tested, under 10 active; apparent inhibition (interference), % at 20 µM; AID 540313; Colorimetric interference counterscreen, malachite green absorbance 630 nm;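 further: compounds added after enzyme reaction finished so only phosphate colour detection is probed; plate controls were DMSO wells with completed Scp-1 reaction for no effect and substrate wells lacking enzyme for full effect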
Scp-1 Tm shift: binds human Scp-1, shifting its melting temperature. actives 25% (n = 1,500). Recombinant SCP1, Sypro Orange thermal shift Tm. thermal shift relative to vanadate control, % at 40 µM. shares compounds with Scp1 inh;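 active means substances whose mean melting-temperature shift, as a percentage of the reference inhibitor's shift, reaches about 5.3%, limit read from the data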;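 further: 0% = Tm of DMSO wells and 100% = Tm with sodium orthovanadate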
* marks the source's active call; other numbers are inactive results; / = no result given.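 How the source made its calls, unless noted: active means inhibition of at least 30% at 20 µM; inactive means the rest.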

SMILES	Scp1 inh	SUMO1-SIM PPI	DNMT1 inh	LMPTP inh	STEP inh	HKDC1 inhibitor	Scp1 confirm	Scp-1 MG ctr	Scp-1 Tm shift
O=C(O)c1ccc2c(c1)C(=O)/C(=C/c1ccccc1)C2=O	76*	1	15	5	0	-3	53*	-20	23*
Cn1nc2c(c1C(=O)O)CCCC2	60*	1	41	0	-6	0	67*	1	-5
COc1ccc(C(=O)Nc2ccc3c(c2)C(=O)c2ccccc2C3=O)cc1OC	66*	21	57*	5	55*	9	16	-8	/
Cc1ccccc1S(=O)(=O)c1c(C)cc(C)n(C)c1=O	1	3	0	0	1	-3	/	/	/
O=C(NCCCN1CCCCC1)C1CCN(S(=O)(=O)N2CCC3(CC2)OCCO3)CC1	-2	-1	1	-2	0	-8	/	/	/
NC(=O)c1ccccc1NC(=O)/C=C/c1ccc(Cl)cc1	6	0	0	1	-2	15	/	/	/
Cc1cccc(C)c1NC(=O)CN1C(=O)S/C(=C\c2cccn2-c2cccc(C(=O)O)c2)C1=O	58*	-16	23	0	18	8	81*	-13	6.6*
Cc1ccccc1/C=C/c1cc[n+](C)cc1	58*	-16	1	-1	2	2	-12	-20	/
Cc1csc2ncc(C(=O)NCCc3ccccc3)c(=O)n12	-6	-1	0	-1	-1	-4	/	/	/
CCCCOc1ccc(C2C(C(=O)c3ccc(C)o3)=C(O)C(=O)N2CC2CCCO2)cc1 (stereo not drawn)	-4	-3	0	18	2	-3	/	/	/
Cc1ccc2nc(N3C(=O)C(O)=C(C(=O)c4ccc(C)o4)C3c3ccco3)sc2c1 (stereo not drawn)	4	-5	36	10	5	13	/	/	/
CN(C)C(CNC(=O)C1CCN(S(=O)(=O)c2cccc(C(F)(F)F)c2)CC1)c1ccccc1 (stereo not drawn)	-8	-8	0	-9	-1	-4	/	/	/
Cc1ccc(C)c(OCC(=O)NNC(=O)c2ccc(NC(=O)C3CC3)cc2)c1	-2	4	-1	-1	-3	-1	/	/	/
Cc1nn(C(C)C(=O)NC2C(=O)N3C(C(=O)O)=C(CSc4nnnn4C)CSC23)cc1Cl (stereo not drawn)	31	7	10	0	4	-2	/	/	/
C/C(=N\NC(=O)c1ccc(Cl)cc1)c1ccc(Br)s1	6	0	13	-1	0	-4	/	/	/
Cc1noc(C)c1NC(=O)N(C)C[C@H]1Oc2ccc(NS(=O)(=O)c3cn(C)cn3)cc2C(=O)N([C@H](C)CO)C[C@@H]1C	64*	2	6	-1	0	-3	3	-9	/
COc1cc(/C=C(\C#N)C(=O)Nc2cccc(C(=O)O)c2)ccc1OCc1ccc(F)cc1	56*	9	3	1	2	11	27	-27	/
O=c1c(O)c(-c2ccc(O)cc2)oc2cc(O)cc(O)c12	53*	-23	3	1	-7	-7	54*	-4	9.2*
CC(=O)c1ccc(NC(=O)c2ccc(CNc3c(N4CCOCC4)c(=O)c3=O)cc2)cc1	-4	0	7	1	0	-5	/	/	/
O=C(OCc1ccccc1)/C(=C/c1cccc2ccccc12)NC(=O)c1ccccc1	-8	-6	-3	3	-2	-1	/	/	/
C=CCNc1nc(C(=O)OCC(=O)Nc2ccc(S(N)(=O)=O)cc2)cs1	58*	-1	-4	13	3	-5	65*	-10	-2
COc1ccc(N=c2cc(-c3ccc(OC)cc3)oc3ccccc23)cc1	17	-10	1	9	3	11	/	/	/
N=C1/C(=C\c2ccc(Br)o2)C(=O)N=C2SC(CC(=O)N3CCOCC3)=NN12	78*	28	47	2	4	-1	36*	-18	6.8*
CC(=O)C(C)n1c(CN2CCN(C(=O)c3ccco3)CC2)nc2c1c(=O)n(C)c(=O)n2C (stereo not drawn)	-6	2	5	-1	-1	-7	/	/	/
N#C/C(=C\c1c(N(Cc2ccccc2)Cc2ccccc2)nc2ccccn2c1=O)C(N)=O	56*	-20	-3	1	2	-5	-13	-9	/
SMILES	Scp1 inh	SUMO1-SIM PPI	DNMT1 inh	LMPTP inh	STEP inh	HKDC1 inhibitor	Scp1 confirm	Scp-1 MG ctr	Scp-1 Tm shift
CCCCn1c(N)c(N(CC(C)C)C(=O)c2cc(-c3ccco3)nc3ccccc23)c(=O)[nH]c1=O	28	4	21	7	0	1	/	/	/
CSc1ccccc1-c1n[nH]c(=S)o1	-7	4	1	-2	0	-2	/	/	/
COc1ccc2c(c1)c1nc3ccccc3nc1n2CCn1c(=O)oc2ccccc21	3	-2	2	-1	-3	7	/	/	/
CC1(C)C[C@H](O)[C@]2(CO)CC[C@]3(C)C(=CCC4[C@@]5(C)CC[C@H](O)C(C)(C)C5CC[C@]43C)[C@@H]2C1 (stereo partly drawn)	-1	1	-20	0	1	8	/	/	/
COc1cc(/C=C2\C(=N)N3N=C(S(C)(=O)=O)SC3=NC2=O)ccc1OS(=O)(=O)c1ccc(C)cc1	69*	14	-1	1	3	17	75*	-16	12*
O=C(Nc1ccc(O)c(-c2nc3ccccc3s2)c1)c1cc(=O)c2ccccc2o1	80*	6	31	52*	38	6	68*	-14	2
COc1ccc(NC(=O)N(C)C[C@H]2Oc3ccc(NC(=O)Nc4c(C)noc4C)cc3C(=O)N([C@H](C)CO)C[C@@H]2C)cc1	62*	7	4	0	2	-6	-3	-20	/
O=C(O)CCN1C(=O)c2ccc(NC(=O)C(c3ccccc3)c3ccccc3)cc2C1=O	67*	-19	3	0	-1	-8	-11	-16	/
CCCCC1(C)OC(=O)C(=Cc2ccc(SC)cc2)C(=O)O1 (stereo not drawn)	3	4	6	0	-1	13	/	/	/
CN(O)/C=C1\C(=O)Nc2ccccc21	65*	-8	-2	0	1	-5	0	-7	/
COc1ccccc1N1CCN(C(=O)c2cc3c(s2)CCC3)CC1	85*	0	37	19	7	12	20	-15	/
NC(=O)c1c(NC(=O)C2CC=CCC2C(=O)O)sc2c1CCCCC2 (stereo not drawn)	58*	28	20	1	38	1	71*	-2	0
